Source: PubChem BioAssay
The entries come from a sample that favours hits as a whole.
CHOP UPR activ – apoptotic UPR (CHOP) activation; AID 449763; CHO-CHOP luciferase reporter, luminescence; percent of tunicamycin response over DMSO baseline; activation, % at 10 µM; 330,000 compounds, 0.34% hits;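 active = at 10 µM dose, activation of 40% or more, normalized to positive control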;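 note: 100% = tunicamycin at 10 µg/mL and 0% = DMSO alone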
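assay system = CHO CHOP reporter cells | amount = 500 CHO-CHOP cells per well | buffer or medium = F12 with 10% FBS | incubation = 16-18 h cell attachment, then 6 h compound exposure, 37 °C | detection = luminescence read with Steady-Glo | read-out = percent activation relative to tunicamycin control | controls = tunicamycin high control, DMSO low control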
CHOP inhibitor – CHOP inhibition in unfolded protein response | 220,000 compounds, 3.8% hits | AID 2732 | inhibition, % at 10 µM | CHO-K1 CHOP-promoter luciferase, tunicamycin-induced, 15-18 h;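 active = compounds that reduced the stress-induced luciferase reporter signal by more than about 70% of percent inhibition, limit read from the data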;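 note: 0% = tunicamycin plus vehicle and 100% = wells without tunicamycin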
UPR XBP1 act – adaptive UPR (XBP1) activation | AID 463104 | activation, % at 20 µM | 330,000 compounds, 0.33% hits | CHO-XBP1 luciferase reporter, IRE1-XBP1 UPR activation, luminescence; percent of tunicamycin response, DMSO as zero;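 active = versus positive control, 20 µM dose yields 30% or more activation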;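 note: 100% = tunicamycin at 10 µg/mL and 0% = DMSO only wells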
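Material: CHO cell line with stable XBP1 luciferase reporter; buffer or medium: F12 medium containing 10% fetal bovine serum; compound: single point, 20 µM final compound, 1% DMSO; incubation: 6 h treatment, 37 °C; measured by: glow luminescence from Steady-Glo reagent; evaluation: activation, % of tunicamycin; control set: tunicamycin high, DMSO low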
PvdQ inh – blocks Pseudomonas aeruginosa PvdQ acylase activity; purified PvdQ acylase, fluorescence plate reader; inhibition, % at 10 µM; 340,000 compounds, 0.063% hits; in the data active = inhibition above about 30%, passing the limit was not always enough;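 note: 0% = vehicle neutral wells and 100% = reference inhibitor wells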
Active calls of the source: *; . = no result given.

SMILES	CHOP UPR activ	CHOP inhibitor	UPR XBP1 act	PvdQ inh
O=C(N/N=C/c1cccc([N+](=O)[O-])c1)c1cccc(Br)c1	9.0	-26.6	1.1	-8.9
CSc1ccc(C2c3[nH]c4ccccc4c3CCN2C(=O)c2cc(C)n(C)n2)cc1 (stereo not given)	3.1	19.1	14.4	.
O=C(/C(=C/O)N=Nc1ccccc1)c1ccc(Cl)cc1	3.5	92.4*	4.8	-8.0
Cc1csc(NC(=O)C2CCN(S(=O)(=O)c3cccs3)CC2)n1	0.7	-13.0	-2.4	7.5
COc1ccc(-n2c(=S)[nH]c3cc(C(=O)Nc4ccccc4OC)ccc3c2=O)cc1	4.6	-8.2	31.7*	.
Cn1c(SCc2ccccc2Cl)nc(C(F)(F)F)cc1=O	0.6	74.2*	3.8	-7.1
COc1cc(Cl)c(C)cc1NC(=O)CSc1ccc(NC(C)=O)cc1	0.5	20.6	-1.9	-3.5
CCOc1ccc(N(CC(=O)Nc2ccc(C)c(C)c2)S(=O)(=O)c2c(C)noc2C)cc1	-1.7	75.6*	-4.8	-9.5
Cc1ccc(C(=O)CSc2nnc(-c3ccc4[nH]c(C)c(C)c4c3)o2)cc1C	0.4	73.7*	-1.0	-18.7
Cc1cc(S(=O)(=O)N2CCOCC2)ccc1OCC(=O)Nc1ccc(F)c(Cl)c1	-1.3	.	0.5	-7.1
COc1ccc(C)cc1S(=O)(=O)Nc1ccc(F)cc1	0.1	0.1	0.7	1.8
CCc1cccc2c(C(=O)COC(=O)c3ccc(O)cc3)c[nH]c12	4.7	87.2*	0.0	-11.1
Cc1cc(NC(=O)C(C)SCC(=O)OCC(=O)Nc2c(C)cccc2C(C)C)no1 (stereo not given)	-0.7	.	-1.1	1.0
CCOc1cc(C)c(S(=O)(=O)Nc2ccc(F)cc2)cc1C	0.0	81.4*	-2.3	-24.3
CCOC(=O)c1c(NC(=O)CN2C(=O)NC3(CCCCC3)C2=O)sc(C)c1-c1ccc(C)cc1	2.8	70.7*	3.1	14.4
O=C(Oc1ccc2ccccc2c1)c1cncc(Br)c1	1.1	94.4*	-1.1	-10.7
c1ccc(C2OCC3(CO2)COC(c2ccccc2)OC3)cc1 (stereo not given)	3.1	2.2	0.2	-15.2
O=C(c1ccc(N2CCCC2)c([N+](=O)[O-])c1)N1CCN(S(=O)(=O)c2ccccc2)CC1	2.1	.	-2.5	2.9
CCN1C/C(=C/c2cccc([N+](=O)[O-])c2)C(=O)/C(=C/c2cccc([N+](=O)[O-])c2)C1	.	110.7*	.	9.7
COC(=O)c1cnn(-c2nc(OC)cc(OC)n2)c1C	-2.6	6.3	0.6	-2.9
CC1CCC2(CC1)SCC(=O)N2c1ccc(F)cc1 (stereo not given)	-1.4	-10.6	-3.1	0.0
COc1ccc(CCNC(=O)NC23CC4CC(CC(C4)C2)C3)cc1	2.1	-9.9	-0.8	-8.9
Cc1ccc(Nc2nc(C)c(CCC(C)C)c(=O)[nH]2)cc1	1.9	78.0*	-6.7	-3.5
Cc1nc2sc(C(c3ccc(Cl)cc3)N3CCN(c4ccccc4F)CC3)c(O)n2n1 (stereo not given)	-1.7	82.5*	-2.7	-10.2
CC(NC(=O)CCCOc1ccc(Cl)cc1)c1ccccc1 (stereo not given)	-1.3	-4.6	-0.8	-0.9
SMILES	CHOP UPR activ	CHOP inhibitor	UPR XBP1 act	PvdQ inh
CCc1ccc(NC(=O)CCc2nc3cccnc3n2Cc2ccc(OC)cc2)cc1	-0.3	92.0*	-1.5	-9.1
Cc1cccc2c3nc4ccccc4nc3n(CCCN3C(=O)c4ccccc4C3=O)c12	.	6.0	.	-27.1
CC(=O)c1sc(NC(=O)COc2ccc(C(C)C)c(C)c2)nc1C	0.6	77.4*	0.2	-13.7
CCn1c(Cn2nnc(-c3ccccc3)n2)nnc1SCC(=O)Nc1ccccc1	-3.2	88.1*	-6.4	-0.2
CC(C)Cn1c(N)c(C(=O)CSc2cc(Cl)ccc2Cl)c(=O)n(C)c1=O	4.9	96.0*	4.0	.
Cc1cccc(N=C2NC(=O)S/C2=C\c2ccco2)c1	-1.0	72.4*	-2.4	2.8
CC1=NN(c2nc(-c3ccc(C)cc3)cs2)C(=O)C1N=Nc1ccc2ccccc2c1 (stereo not given)	0.6	-20.7	1.5	-11.9
O=C(Sc1cccc2cccnc12)c1ccccc1Br	62.3*	.	-0.2	-3.4
COC(=O)COc1ccc(S(=O)(=O)NCc2ccccn2)cc1	1.3	.	-2.4	1.9
CCOC(=O)c1c(NC(=O)CN2C(=O)NC3(CCC(C)CC3)C2=O)sc(C)c1-c1ccc(C)cc1 (stereo not given)	3.5	81.9*	8.0	-10.2
Cc1ccc(C(=O)c2no[n+]([O-])c2C(=O)c2ccc(C)cc2)cc1	35.8	82.1*	-6.0	-12.4
O=C(O)c1ccc(NC(=S)NC(=O)c2cccnc2)cc1	-0.3	.	-5.5	-17.5
CCOc1ccccc1NC(=O)CN(c1cc(C)cc(C)c1)S(=O)(=O)c1c(C)noc1C	-1.0	72.2*	-2.3	-5.4
CC(Oc1ccc(Br)cc1)C(=O)Nc1cc(S(=O)(=O)N2CCOCC2)ccc1N1CCCC1 (stereo not given)	0.8	.	-4.9	-6.8
CC(=C/C(=O)O)/C(=C/c1ccccc1)C(=O)O	0.5	41.8	-1.7	-0.3
OC(CNCCc1ccc(Cl)cc1)COc1ccc2ccccc2c1 (stereo not given)	.	100.4*	.	8.4
CCOC(=O)c1c2ccc(OCC(=O)NN)cc2n2ccccc12	-1.4	32.5	-3.3	-7.0
CC(C)(C)c1cc(Cl)c(O)c(NC(=S)NC(=O)c2cccnc2)c1	3.8	73.1*	6.1	-10.9
CCOC(=O)N1CCC(N2CCCC(CO)(Cc3ccccc3C)C2)CC1 (stereo not given)	-3.2	13.5	-0.3	-16.7
CCN(CC)C(C)C(=O)N1c2ccccc2Sc2ccccc21 (stereo not given)	.	-9.5	.	.
CCOc1ccc(S(=O)(=O)N2CCOCC2)cc1NC(=O)CSC(=S)N1CCCC1	0.2	.	-1.8	-3.6
CCCC(=O)N1CCN(c2ccc(NC(=S)NC(=O)CC)cc2)CC1	1.6	35.4	-1.8	11.9
O=C1c2ccccc2NC(c2ccc(Cl)cc2Cl)N1Cc1ccccc1 (stereo not given)	3.1	87.4*	-1.7	-19.3
O=C(CNCC1CCCCC1)Nc1ccc(OC(F)(F)F)cc1	-1.5	90.6*	0.9	-21.1
Cc1cc(N2CCN(c3ccccc3)CC2)nc(NCc2ccccc2)n1	-0.3	87.8*	1.0	6.9
SMILES	CHOP UPR activ	CHOP inhibitor	UPR XBP1 act	PvdQ inh
Cc1cccc(OCCCC(=O)Nc2ccc(Br)cc2)c1	-1.7	84.4*	0.4	-8.7
Cc1nn(CCO)c2nc(-c3cccs3)cc(C(F)(F)F)c12	0.8	85.2*	5.0	3.9
Cc1c(Cl)cccc1NC(=S)N1CCN(Cc2ccc3c(c2)OCO3)CC1	-0.3	13.2	0.7	-3.4
CC(C)Cc1nnc(NC(=O)CCC(=O)Nc2ccccc2)s1	1.9	.	-0.6	-13.8
Cc1ccc(NC(=O)c2cc(S(=O)(=O)NCCc3ccccc3)ccc2F)cc1Cl	0.3	84.2*	-1.4	-0.3
Cc1sc(-c2ccncc2)nc1OC(=O)c1ccc(Cl)cc1	-6.0	-2.7	-0.8	-10.9
COc1ccc(-n2nc(C(=O)Nc3ccc4c(c3)OCO4)c3c4ccccc4n(C)c3c2=O)cc1	-3.1	.	0.4	-2.6
